ChEMBL document CHEMBL3808325, “Discovery and Optimization of Macrocyclic Quinoxaline-pyrrolo-dihydropiperidinones as Potent Pim-1/2 Kinase Inhibitors” (ACS Med Chem Lett, 2016)

What was measured:
Mus musculus [1] = experiment: In vivo inhibition of Pim1/2-mediated BAD protein phosphorylation at Ser-112 in human KMS-12-BM cells xenografted in SCID-beige mouse assessed as pBAD level at 25 mg/kg, po administered as single dose measured after 6 hrs by meso scale discovery assay; assay type: functional; parameters: scale not given: the % may be the effect or the level left
Outline: (§1)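 KMS-12-BM xenograft mice given a single oral dose of 25, 50 or 100 mg/kg. Tumor Ser-112 pBAD measured at time points through 16 h postdose. EC50 obtained by fitting all individual total plasma concentration–pBAD response data. Unbound value derived from mouse plasma fraction unbound.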

[2] = molecular target: Casein kinase I isoform delta (Homo sapiens) (UniProt P48730); experiment: Inhibition of full-length human CSNK1D expressed in bacterial system assessed as remaining enzyme activity at 1 uM by KINOMEscan assay
Sequence of Casein kinase I isoform delta (Homo sapiens) (P48730 whole entry, looked up, canonical isoform): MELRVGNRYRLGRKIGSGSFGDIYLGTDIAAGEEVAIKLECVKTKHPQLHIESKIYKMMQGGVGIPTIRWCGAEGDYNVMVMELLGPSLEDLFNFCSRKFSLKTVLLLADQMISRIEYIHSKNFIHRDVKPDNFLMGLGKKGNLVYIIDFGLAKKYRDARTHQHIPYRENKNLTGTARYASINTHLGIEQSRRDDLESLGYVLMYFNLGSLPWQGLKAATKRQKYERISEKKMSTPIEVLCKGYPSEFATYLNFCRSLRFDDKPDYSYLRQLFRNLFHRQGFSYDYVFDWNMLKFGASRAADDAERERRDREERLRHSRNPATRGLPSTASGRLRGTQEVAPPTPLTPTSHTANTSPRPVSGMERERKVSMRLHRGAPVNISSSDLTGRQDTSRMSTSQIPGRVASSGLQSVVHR
Outline: (§2)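 scanMAX KINOMEscan panel of 392 nonmutant kinases, compound tested at 1 μM. Result expressed as percent of control (POC). S(10) and S(1) scores are the fraction of kinases with POC below 10% and below 1%.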

[3] = Volume of distribution at steady state in Sprague-Dawley rat at 2 mg/kg, iv; assay type: ADME, organism-based; conditions: in vivo, read-out: Vdss
Outline: (§3)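 Pharmacokinetics in male Sprague–Dawley rats. Clearance also expressed as a percentage of liver blood flow. Oral bioavailability determined.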

[4] = Drug metabolism in human liver microsomes assessed as compound turnover at 1 uM incubated for 30 mins; assay type: ADME; conditions: read-out: Drug metabolism
Mus musculus [5] = experiment: In vivo inhibition of Pim1/2-mediated BAD protein phosphorylation at Ser-112 in human KMS-12-BM cells xenografted in SCID-beige mouse assessed as pBAD level at 25 mg/kg, po administered as single dose measured after 16 hrs by meso scale discovery assay; assay type: functional; parameters: scale not given: the % may be the effect or the level left; outline: as §1
[6] = molecular target: Serine/threonine-protein kinase pim-3 (Homo sapiens) (UniProt Q86V86); experiment: Inhibition of human PIM3 assessed as remaining enzyme activity at 1 uM by KINOMEscan assay
Outline: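 Profiled at 1 μM compound across a scanMAX KINOMEscan panel of 392 nonmutant kinases. Activity is reported as percent-of-control (POC). Panel-wide S(10) and S(1) selectivity scores are the fraction of kinases with POC below 10% and below 1%.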

Mus musculus [7] = experiment: Toxicity in human KMS-12-BM cells xenografted SCID-beige mouse assessed as drug tolerability at 10 to 100 mg/kg, po qd; assay type: organism-based; conditions: in vivo
Outline: (§4)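 Tolerability followed in KMS-12-BM xenograft mice given oral doses once daily at 10, 25, 50 or 100 mg/kg over a 16-day efficacy study. Body weight monitored throughout.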

Mus musculus [8] = experiment: In vivo inhibition of Pim1/2-mediated BAD protein phosphorylation at Ser-112 in human KMS-12-BM cells xenografted in SCID-beige mouse measured after 6 to 16 hrs by meso scale discovery assay; assay type: functional, organism-based; outline: as §1
[9] = molecular target: Homeodomain-interacting protein kinase 2 (Homo sapiens) (UniProt Q9H2X6); experiment: Inhibition of human HIPK2 assessed as remaining enzyme activity at 1 uM by KINOMEscan assay; outline: as §2
Sequence of Homeodomain-interacting protein kinase 2 (Homo sapiens) (Q9H2X6 whole entry, looked up): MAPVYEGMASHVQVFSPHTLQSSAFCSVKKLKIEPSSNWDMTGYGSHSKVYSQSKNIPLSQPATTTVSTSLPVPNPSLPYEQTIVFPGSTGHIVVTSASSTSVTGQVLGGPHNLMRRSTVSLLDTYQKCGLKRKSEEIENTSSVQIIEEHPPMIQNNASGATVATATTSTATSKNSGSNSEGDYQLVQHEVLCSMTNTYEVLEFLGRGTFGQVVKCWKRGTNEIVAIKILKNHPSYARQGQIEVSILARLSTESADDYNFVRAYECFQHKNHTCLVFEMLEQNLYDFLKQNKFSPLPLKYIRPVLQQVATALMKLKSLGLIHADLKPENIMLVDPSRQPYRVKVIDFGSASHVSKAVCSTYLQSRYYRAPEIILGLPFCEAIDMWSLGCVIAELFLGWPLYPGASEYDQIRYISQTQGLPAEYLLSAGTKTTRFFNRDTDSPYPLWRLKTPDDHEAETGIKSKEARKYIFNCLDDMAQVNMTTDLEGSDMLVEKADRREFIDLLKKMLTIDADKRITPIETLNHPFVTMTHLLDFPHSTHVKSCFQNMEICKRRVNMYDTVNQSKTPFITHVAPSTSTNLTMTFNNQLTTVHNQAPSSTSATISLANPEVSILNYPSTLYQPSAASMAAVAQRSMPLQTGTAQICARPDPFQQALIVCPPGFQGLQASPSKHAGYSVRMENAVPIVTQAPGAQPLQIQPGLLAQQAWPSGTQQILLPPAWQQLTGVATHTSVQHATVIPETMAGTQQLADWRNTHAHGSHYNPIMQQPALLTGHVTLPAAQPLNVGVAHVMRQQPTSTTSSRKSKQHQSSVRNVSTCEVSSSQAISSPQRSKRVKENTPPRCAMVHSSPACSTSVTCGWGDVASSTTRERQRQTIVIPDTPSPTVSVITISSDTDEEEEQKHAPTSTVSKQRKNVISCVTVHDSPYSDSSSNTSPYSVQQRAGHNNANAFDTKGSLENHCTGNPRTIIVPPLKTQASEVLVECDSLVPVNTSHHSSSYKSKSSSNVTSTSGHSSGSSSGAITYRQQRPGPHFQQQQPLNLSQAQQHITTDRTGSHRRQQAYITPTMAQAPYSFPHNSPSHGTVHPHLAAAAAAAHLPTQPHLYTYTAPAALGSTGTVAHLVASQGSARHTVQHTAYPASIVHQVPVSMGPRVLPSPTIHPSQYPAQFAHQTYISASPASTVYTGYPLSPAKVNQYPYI

[10] = Cytotoxicity against human KMS-12-BM cells after 72 hrs by cell titer-glo luminescence assay; assay type: functional, cell-based
[11] = molecular target: Serine/threonine-protein kinase haspin (Homo sapiens) (UniProt Q8TF76); experiment: Inhibition of human haspin assessed as remaining enzyme activity at 1 uM by KINOMEscan assay; outline: as §2
Mus musculus [12] = experiment: Toxicity in human KMS-12-BM cells xenografted SCID-beige mouse assessed as effect on body weight at 10 to 100 mg/kg, po qd; assay type: organism-based; conditions: in vivo; outline: as §4
[13] = molecular target: Myosin light chain kinase family member 4 (Homo sapiens) (UniProt Q86YV6); experiment: Inhibition of human MYLK4 assessed as remaining enzyme activity at 1 uM by KINOMEscan assay; outline: as §2
Sequence of Myosin light chain kinase family member 4 (Homo sapiens) (Q86YV6 whole entry): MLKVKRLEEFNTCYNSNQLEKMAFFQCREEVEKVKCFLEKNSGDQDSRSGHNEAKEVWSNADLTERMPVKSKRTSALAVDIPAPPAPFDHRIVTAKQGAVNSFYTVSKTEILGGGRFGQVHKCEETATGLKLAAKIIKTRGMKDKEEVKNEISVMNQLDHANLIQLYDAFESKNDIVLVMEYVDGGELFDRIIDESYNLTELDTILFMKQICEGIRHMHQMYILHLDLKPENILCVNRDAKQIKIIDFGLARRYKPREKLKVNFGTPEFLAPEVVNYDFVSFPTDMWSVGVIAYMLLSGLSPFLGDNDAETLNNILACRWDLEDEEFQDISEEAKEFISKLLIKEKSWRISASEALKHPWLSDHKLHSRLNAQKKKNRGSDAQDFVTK

Mus musculus [14] = experiment: In vivo inhibition of Pim1/2-mediated BAD protein phosphorylation at Ser-112 in human KMS-12-BM cells xenografted in SCID-beige mouse assessed as pBAD level at 100 mg/kg, po administered as single dose measured after 16 hrs by meso scale discovery assay; assay type: functional; parameters: scale not given: the % may be the effect or the level left; outline: as §1
[15] = molecular target: Homeodomain-interacting protein kinase 3 (Homo sapiens) (UniProt Q9H422); experiment: Inhibition of human HIPK3 assessed as remaining enzyme activity at 1 uM by KINOMEscan assay; outline: as §2
Sequence of Homeodomain-interacting protein kinase 3 (Homo sapiens) (Q9H422 whole entry, looked up): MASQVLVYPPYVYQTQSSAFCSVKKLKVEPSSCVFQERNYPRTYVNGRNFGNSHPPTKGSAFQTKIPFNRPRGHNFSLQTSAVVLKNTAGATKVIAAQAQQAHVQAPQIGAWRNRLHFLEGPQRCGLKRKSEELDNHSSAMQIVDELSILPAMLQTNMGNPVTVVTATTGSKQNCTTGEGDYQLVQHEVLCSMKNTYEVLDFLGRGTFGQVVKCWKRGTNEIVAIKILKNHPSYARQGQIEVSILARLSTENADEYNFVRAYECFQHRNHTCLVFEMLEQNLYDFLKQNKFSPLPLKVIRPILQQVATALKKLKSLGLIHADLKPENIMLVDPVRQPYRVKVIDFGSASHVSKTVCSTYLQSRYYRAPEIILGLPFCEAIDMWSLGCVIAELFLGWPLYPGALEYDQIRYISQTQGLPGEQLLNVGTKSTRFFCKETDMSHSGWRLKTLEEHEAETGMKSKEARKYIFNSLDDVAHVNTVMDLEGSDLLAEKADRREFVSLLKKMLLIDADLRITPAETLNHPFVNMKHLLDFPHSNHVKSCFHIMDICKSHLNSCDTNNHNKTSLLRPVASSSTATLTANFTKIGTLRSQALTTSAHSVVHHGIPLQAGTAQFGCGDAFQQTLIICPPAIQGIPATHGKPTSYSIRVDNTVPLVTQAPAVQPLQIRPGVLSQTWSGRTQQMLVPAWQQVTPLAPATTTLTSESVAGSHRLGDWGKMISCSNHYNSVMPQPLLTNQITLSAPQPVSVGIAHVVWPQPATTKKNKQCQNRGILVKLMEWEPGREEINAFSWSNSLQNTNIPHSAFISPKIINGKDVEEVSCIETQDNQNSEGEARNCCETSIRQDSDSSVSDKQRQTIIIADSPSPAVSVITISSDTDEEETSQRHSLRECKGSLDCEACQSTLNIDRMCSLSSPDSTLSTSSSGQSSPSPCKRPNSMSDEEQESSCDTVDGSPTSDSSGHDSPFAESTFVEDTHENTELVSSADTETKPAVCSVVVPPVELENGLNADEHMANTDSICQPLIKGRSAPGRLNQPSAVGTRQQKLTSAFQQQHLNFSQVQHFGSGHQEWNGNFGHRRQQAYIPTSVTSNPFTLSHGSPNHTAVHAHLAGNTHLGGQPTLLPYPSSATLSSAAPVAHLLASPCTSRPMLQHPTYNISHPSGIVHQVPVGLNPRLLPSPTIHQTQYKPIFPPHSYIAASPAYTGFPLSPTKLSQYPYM

[16] = Drug metabolism in rat liver microsomes assessed as compound turnover at 1 uM incubated for 30 mins; assay type: ADME; conditions: read-out: Drug metabolism
[17] = molecular target: Serine/threonine-protein kinase pim-2 (Homo sapiens, UniProt Q9P1W9); experiment: Inhibition of human full-length Pim2 expressed in Escherichia coli assessed as phosphorylation of biotinylated BAD peptide at Ser 112 preincubated for 30 mins followed by substrate addition measured after 1 hr by HTRF assay
Sequence of Serine/threonine-protein kinase pim-2 (Q9P1W9 whole entry): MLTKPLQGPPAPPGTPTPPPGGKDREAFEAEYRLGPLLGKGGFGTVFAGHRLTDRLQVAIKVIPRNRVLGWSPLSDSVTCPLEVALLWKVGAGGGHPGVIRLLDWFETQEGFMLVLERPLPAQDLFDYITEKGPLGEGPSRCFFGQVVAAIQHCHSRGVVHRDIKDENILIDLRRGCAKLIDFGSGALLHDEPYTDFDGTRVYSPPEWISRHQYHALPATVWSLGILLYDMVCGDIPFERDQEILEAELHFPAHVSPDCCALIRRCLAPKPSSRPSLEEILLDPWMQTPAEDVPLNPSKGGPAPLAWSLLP
Outline: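 Cell-free kinase assay using recombinant Pim-1 or Pim-2. Read-out is phosphorylation of a short BAD peptide sequence spanning Ser-112.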

[18] = Oral bioavailability in Sprague-Dawley rat at 5 mg/kg; assay type: ADME, organism-based; conditions: in vivo; outline: as §3
Rattus norvegicus = experiment: Clearance in Sprague-Dawley rat at 2 mg/kg, iv relative to hepatic blood flow; assay type: ADME, organism-based, Liver; conditions: in vivo; outline: as §3
[19] = Antitumor activity against human KMS-12-BM cells xenografted in SCID-beige mouse at 100 mg/kg, po qd relative to vehicle control; assay type: functional; conditions: read-out: TGI
Outline: (§5)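 Mouse KMS-12-BM xenograft efficacy study running 16 days. Oral dosing once daily at 10, 25, 50 or 100 mg/kg. Tumor volume compared with vehicle-treated controls.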

Mus musculus [20] = experiment: In vivo inhibition of Pim1/2-mediated BAD protein phosphorylation at Ser-112 in human KMS-12-BM cells xenografted in SCID-beige mouse assessed as pBAD level at 50 mg/kg, po administered as single dose measured after 16 hrs by meso scale discovery assay; assay type: functional; parameters: scale not given: the % may be the effect or the level left; outline: as §1
[21] = Fraction unbound in SCID-beige mouse plasma at 5 uM by LC/MS analysis; assay type: ADME, cell-free
[22] = Clearance in Sprague-Dawley rat at 2 mg/kg, iv; assay type: ADME, organism-based; conditions: in vivo; outline: as §3
[23] = Apparent permeability in pig LLC-PK1 cells at 5 uM; assay type: ADME, cell-based, Sus scrofa
[24] = molecular target: Serine/threonine-protein kinase pim-1 (Homo sapiens, UniProt P11309); experiment: Inhibition of human full-length Pim1 expressed in Escherichia coli assessed as phosphorylation of biotinylated BAD peptide at Ser-112 preincubated for 30 mins followed by substrate addition measured after 1 hr by HTRF assay
Sequence of Serine/threonine-protein kinase pim-1 (P11309 whole entry): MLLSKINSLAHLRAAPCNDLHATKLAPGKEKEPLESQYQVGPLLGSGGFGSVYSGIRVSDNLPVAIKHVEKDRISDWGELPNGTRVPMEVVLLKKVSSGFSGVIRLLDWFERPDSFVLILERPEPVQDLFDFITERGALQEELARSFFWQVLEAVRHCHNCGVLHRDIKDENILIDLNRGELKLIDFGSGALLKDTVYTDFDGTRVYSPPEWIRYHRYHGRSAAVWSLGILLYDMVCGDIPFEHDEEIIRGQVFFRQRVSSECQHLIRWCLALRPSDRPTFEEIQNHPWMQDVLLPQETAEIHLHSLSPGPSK

[25] = molecular target: Dual specificity protein kinase CLK2 (Homo sapiens) (UniProt P49760); experiment: Inhibition of human CLK2 assessed as remaining enzyme activity at 1 uM by KINOMEscan assay; outline: as §2
Sequence of Dual specificity protein kinase CLK2 (Homo sapiens) (P49760 whole entry, looked up): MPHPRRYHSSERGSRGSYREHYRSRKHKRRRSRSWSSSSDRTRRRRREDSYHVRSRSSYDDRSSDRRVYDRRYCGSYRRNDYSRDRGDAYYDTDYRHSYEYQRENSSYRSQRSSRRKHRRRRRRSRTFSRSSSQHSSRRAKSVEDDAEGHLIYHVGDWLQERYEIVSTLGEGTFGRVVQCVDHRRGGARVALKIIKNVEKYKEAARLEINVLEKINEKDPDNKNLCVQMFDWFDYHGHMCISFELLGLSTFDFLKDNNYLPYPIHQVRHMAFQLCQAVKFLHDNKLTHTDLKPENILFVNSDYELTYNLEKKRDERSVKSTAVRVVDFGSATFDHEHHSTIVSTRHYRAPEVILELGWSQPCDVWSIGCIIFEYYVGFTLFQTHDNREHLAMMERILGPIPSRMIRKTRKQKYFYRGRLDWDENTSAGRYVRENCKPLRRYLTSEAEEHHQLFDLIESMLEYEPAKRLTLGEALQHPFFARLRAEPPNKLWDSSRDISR

[26] = molecular target: Casein kinase II subunit alpha (Homo sapiens) (UniProt P68400); experiment: Inhibition of full-length human CSNK2A1 expressed in mammalian system assessed as remaining enzyme activity at 1 uM by KINOMEscan assay; outline: as §2
Sequence of Casein kinase II subunit alpha (Homo sapiens) (P68400 whole entry, looked up): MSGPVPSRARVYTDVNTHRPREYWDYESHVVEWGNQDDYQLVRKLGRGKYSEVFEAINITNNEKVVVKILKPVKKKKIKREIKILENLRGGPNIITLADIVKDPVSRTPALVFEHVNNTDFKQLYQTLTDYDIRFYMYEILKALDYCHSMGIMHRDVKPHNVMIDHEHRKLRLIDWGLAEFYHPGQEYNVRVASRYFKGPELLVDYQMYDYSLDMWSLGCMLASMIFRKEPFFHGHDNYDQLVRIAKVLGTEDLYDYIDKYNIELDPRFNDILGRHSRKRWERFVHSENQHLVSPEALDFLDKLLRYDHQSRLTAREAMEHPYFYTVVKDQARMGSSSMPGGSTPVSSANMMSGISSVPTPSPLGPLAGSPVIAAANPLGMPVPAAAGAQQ

KMS-12-BM = experiment: Antitumor activity against human KMS-12-BM cells xenografted in orally dosed SCID-beige mouse administered as qd relative to vehicle control; assay type: functional, organism-based; outline: as §5
Mus musculus [27] = experiment: In vivo inhibition of Pim1/2-mediated BAD protein phosphorylation at Ser-112 in human KMS-12-BM cells xenografted in SCID-beige mouse assessed as pBAD level at 50 mg/kg, po administered as single dose measured after 6 hrs by meso scale discovery assay; assay type: functional; parameters: scale not given: the % may be the effect or the level left; outline: as §1

Activity [2]: < 10%
Vd [3]: 1.5 L/kg
metabolised at 0.5 h, 1 µM [4]: 24%
Activity [6]: < 10%
EC50 (Mus musculus [8]): 3.6 µM
Activity [9]: < 10%
Activity [11]: < 10%
Activity [13]: < 10%
Activity [15]: < 10%
metabolised at 0.5 h, 1 µM [16]: 39%
IC50 [17]: 0.5 nM
bioavailability [18]: 48%
CL (Rattus norvegicus): 14%
fraction unbound at 5 µM [21]: 0.0084
clearance [22]: 7.83 mL/min/kg
Papp at 5 µM [23]: 29 ×10⁻⁶ cm/s
IC50 [24]: 0.3 nM
Activity [25]: < 10%
Activity [26]: < 10%
Structure (SMILES): Cc1nc2cccc3c2nc1N[C@H](C)/C=C\C[C@H]1CNC(=O)c2cc-3[nH]c21
Activity (Mus musculus [1]): 35%
Activity (Mus musculus [5]): 0%
Activity (Mus musculus [7]): Non-toxic
Activity (Mus musculus [8]): Dose-dependent effect
IC50 [10]: 151 nM
Activity (Mus musculus [12]): Non-toxic
Activity (Mus musculus [14]): 53%
inhibition in vivo at 100 mg/kg [19]: 100%
Activity (Mus musculus [20]): 8%
TGI (KMS-12-BM): Dose-dependent effect
Activity (Mus musculus [27]): 60%
